Assay outcomes from PubChem.
PRMT1 inh: PRMT1 methyltransferase inhibitors, primary screen, biochemical, fluorescence polarization; recombinant PRMT1, activity-based probe fluorescence polarization; inhibition, % at 2.79 µM; Protein arginine N-methyltransferase 1 (Homo sapiens), Q99873; AID 652257, 2013; hit rate 1.3% among 370,000;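 active means inhibition above about 21% made by adding two undisclosed values, limit read from the data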
SIAE inh: human SIAE inhibitors, primary screen, biochemical, fluorescence polarization, FP-Rh probe, 1536-well HTS | Sialate O-acetylesterase (Homo sapiens), Q9HAT2 | SIAE FP-Rh probe binding | inhibition, % at 9.66 µM | hit rate 0.69% among 370,000;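 active means inhibition above a cutoff: mean of compounds within the control limits plus 3 SD of those, cut at about 17% in these data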;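 further: 0% = plate median of compound wells and 100% = probe without SIAE protein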
rCAG binder: binders of r(CAG) RNA repeats, primary screen, biochemical, fluorescence. AID 651821, 2012. hit rate 1.3% among 370,000. inhibition, % at 3 µM. r(CAG) RNA repeat, TO-PRO-1 dye displacement fluorescence;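 active means inhibition above the plate cutoff, the mean of all test compounds on that plate plus 3 SD, cut at about 35% in these data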;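 further: 0% = DMSO alone and 100% = 100 µM mitoxantrone as full dye displacement; higher means more dye released from RNA so lower well fluorescence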
TCR-CD3 inh: inhibitors of human TCR-CD3 interaction, primary screen, biochemical, fluorescence, TAMRA-labeled TCR probe; T-cell receptor (TCR); inhibition, % at 9.4 µM; hit rate 0.37% among 360,000; AID 651800, 2012; in the data active means inhibition above about 19%;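 further: recombinant mutant TCR 2C K166C tagged with TAMRA read by polarization; 0% = receptor in buffer alone and 100% = receptor with positive control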
mABHD4 FP: ABHD4 inhibitors, primary screen, biochemical, fluorescence polarization, mouse | inhibition, % at 8.92 µM | (Lyso)-N-acylphosphatidylethanolamine lipase (Mus musculus), Q8VD66 | purified mABHD4, FP-Rh probe fluorescence polarization | hit rate 0.54% among 370,000 | AID 720543, 2013;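 active means inhibition exceeding the mean over every tested compound plus 3 SD, cut at about 30% in these data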;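 further: 0% = plate median of compound wells and 100% = S159A mutant with DMSO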
Target sequence (Q8VD66 whole entry, looked up): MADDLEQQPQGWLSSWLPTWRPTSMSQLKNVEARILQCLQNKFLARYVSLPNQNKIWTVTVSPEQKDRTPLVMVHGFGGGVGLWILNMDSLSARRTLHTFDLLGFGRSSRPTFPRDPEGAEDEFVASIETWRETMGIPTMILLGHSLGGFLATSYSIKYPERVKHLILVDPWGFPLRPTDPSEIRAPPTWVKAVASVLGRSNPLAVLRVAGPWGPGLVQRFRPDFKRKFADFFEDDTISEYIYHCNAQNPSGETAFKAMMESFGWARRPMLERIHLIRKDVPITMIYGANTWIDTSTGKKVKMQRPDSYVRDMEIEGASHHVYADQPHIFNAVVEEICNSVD
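Test system: mABHD4 protein; Read-out basis: % inhibition; Incubation: 45 min + 60 min at 25 °C; Repeats: single replicate; Technique: fluorescence polarization with parallel and perpendicular emission, 525/598 nm; Compound: 8.92 µM, single dose; Benchmarks: full inhibition S159A mutant plus DMSO, zero as sample-well median.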
SIAE confirm: human SIAE inhibitors, retest, confirmation, biochemical, fluorescence polarization, FP-Rh probe, triplicate. inhibition, % at 9.66 µM. SIAE FP-Rh activity-based probe. hit rate 13% among 2,300. shares compounds with SIAE inh. AID 1117263, 2014;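 active means mean inhibition of the replicates above the hit cutoff set in the primary screen, cut at about 17% in these data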;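 further: 0% = SIAE with DMSO and probe and 100% = probe without SIAE; inhibitors lower polarization as more probe stays unbound to SIAE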
The depositor's hits bear a star; · = no result shown. In the library only some 3.3% were active in any assay of this set; here they are far more common.

SMILES | PRMT1 inh | SIAE inh | rCAG binder | TCR-CD3 inh | mABHD4 FP | SIAE confirm
CC(C)CC1(CCc2ccccc2)C(=O)NC(=O)NC1=O | 0 | -1 | 4 | 1 | 1 | ·
CC(C)CCOP(N)(=O)Oc1ccccc1Cl (configuration not stated) | 0 | 39* | -7 | -4 | 2 | 30*
C/C(=N\N1CCCCCC1)c1c(O)n(-c2ccccc2)c(=O)[nH]c1=O | 1 | 50* | 1 | -5 | -17 | 5
COc1ccc(CN2CCCC(C(=O)c3ccc(Cl)cc3)C2)c(OC)c1 (configuration not stated) | -2 | 18* | -5 | 7 | 1 | -4
CCN(CC)CC(O)c1ccc(C2CCCC2)cc1 (configuration not stated) | -3 | -7 | 1 | 6 | -5 | ·
Cc1ccnc(-n2c(C)nc3ccccc3c2=O)c1 | 0 | 0 | -2 | 5 | 6 | ·
CN(C)C(=O)Oc1ccc2nnc3ccnn3c2c1 | 3 | 1 | -1 | 10 | 12 | ·
CN1/C(=C\C=C2C(=O)NC(=S)NC2=O)C(C)(C)c2ccccc21 | -41 | 60* | -199 | -2 | -16 | 153*
Cc1ccc2[nH]c(=S)n(-c3cccnc3)c(=O)c2c1 | 0 | 1 | 0 | 7 | 7 | ·
Cc1[nH]c2ccccc2c1C(=O)C(=O)N1CC2CC(C1)c1cccc(=O)n1C2 (configuration not stated) | 0 | 5 | -1 | 5 | 1 | ·
NP(=O)(OCCCc1ccccc1)Oc1ccccc1Cl (configuration not stated) | -1 | 57* | -5 | 8 | 2 | 54*
NP(=O)(OCCCc1ccccc1)Oc1ccc(Cl)cc1 (configuration not stated) | 0 | 49* | -8 | -2 | -2 | 46*
Cc1ccc(OC(=O)N(C)C[C@@H]2OCc3ccccc3-c3c(n(C)c4ccccc34)C(=O)N([C@H](C)CO)C[C@H]2C)cc1 | 1 | -3 | 8 | 4 | 2 | ·
CC(=O)NCC1=C(c2ccc(S(C)(=O)=O)cc2)C[C@@H]2CC[C@H]1N2CCOc1ccccc1 | 0 | 5 | -1 | 9 | 5 | ·
COc1cc2c(cc1OC)-c1c(OC)c(OC)cc3c1[C@H](C2)[N+](C)(C)CC3 | -1 | 18* | 0 | -3 | 2 | 3
C[C@@H]1CNCCN1c1ccc(N2CC[C@H](O)C2)c(C#N)c1 | 0 | 8 | 2 | 3 | 5 | ·
